Laboratory results from ChEMBL document CHEMBL4400546, “A Cinchona Alkaloid Antibiotic That Appears To Target ATP Synthase in Streptococcus pneumoniae” (J Med Chem, 2019).
Converted amounts (≈) assume the structure as drawn. The source made the active and inactive calls. The rule behind the calls is not given here.

Assays:
Streptococcus pneumoniae [1] = experiment: Bactericidal activity against Streptococcus pneumoniae D39 after 24 hrs; format: functional; settings: D39, 24 h
Streptococcus pneumoniae [2] = experiment: Antibacterial activity against Streptococcus pneumoniae R6 after 20 hrs by CLSI-based microdilution method; format: functional; settings: R6, 20 h
[3] = test system: Streptococcus pneumoniae D39; experiment: Inhibition of wild-type Streptococcus pneumoniae D39 ATP synthase atpE assessed as intracellular pH at 0.25 ug/ml measured at 15 mins by pH-sensitive GFP-based fluorescence assay (reference value: 7.34 +/- 0.04); format: cell-based
Outline: (§1)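 S. pneumoniae D39 WT and isogenic atpE G142C or G145A mutants carry a plasmid-borne ratiometric pH-sensitive GFP biosensor. Cells are in PBS pH 7.2 with 10 mM glucose and are treated with compound, DMSO (0.5% v/v) or CCCP (10 µM). Intracellular pH is read immediately and at 5-min intervals. Two independent experiments, each in triplicate.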

Streptococcus pneumoniae [4] = experiment: Potentiation of rifampicin-induced antibacterial activity against Streptococcus pneumoniae D39 at 2 times MIC after 20 hrs by checkerboard assay; format: functional
Outline: (§2)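 Checkerboard combination assay in S. pneumoniae D39 with the partner antibiotic. Fractional inhibitory concentration indices were calculated, and the minimum FICI was taken per combination. Three to four independent checkerboards were run.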

Staphylococcus aureus = experiment: Antibacterial activity against Staphylococcus aureus TH4114 after 20 hrs by CLSI-based microdilution method; format: functional; settings: TH4114, 20 h
[5] = Cytotoxicity against human HepG2 cells assessed as reduction in cell viability after 48 hrs by Alamar Blue assay; format: cell-based
Acinetobacter baumannii = experiment: Antibacterial activity against Acinetobacter baumannii TH9781 after 20 hrs by CLSI-based microdilution method; format: functional; settings: TH9781, 20 h
[6] = test system: Streptococcus pneumoniae D39; experiment: Inhibition of wild-type Streptococcus pneumoniae D39 ATP synthase atpE G142C mutant assessed as change in intracellular pH at 0.25 ug/ml measured at 5 mins by pH-sensitive GFP-based fluorescence assay (reference value: 7.34 +/- 0.04); format: cell-based; outline: as §1
[7] = test system: Streptococcus pneumoniae D39; experiment: Inhibition of wild-type Streptococcus pneumoniae D39 ATP synthase atpE assessed as intracellular pH at 0.25 ug/ml measured at 10 mins by pH-sensitive GFP-based fluorescence assay (reference value: 7.34 +/- 0.04); format: cell-based; outline: as §1
Streptococcus pneumoniae [8] = experiment: Antibacterial activity against optochin-resistant Streptococcus pneumoniae R6 expressing atpE G145A mutant after 20 hrs by CLSI-based microdilution method; format: functional; settings: R6, 20 h
[9] = test system: Streptococcus pneumoniae D39; experiment: Inhibition of wild-type Streptococcus pneumoniae D39 ATP synthase atpE assessed as intracellular pH at 0.0625 ug/ml measured immediately post treatment by pH-sensitive GFP-based fluorescence assay (reference value: 7.34 +/- 0.04); format: cell-based; outline: as §1
[10] = Mitochondrial toxicity in human HepG2 cells assessed as reduction in cell viability after 24 hrs in presence of glucose by CellTiter-Glo assay; format: cell-based
Outline: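 HepG2 cells grown in DMEM with 10 mM glucose, treated 24 h; viability read by CellTiter-Glo luminescence. Value is the concentration giving 90% loss of viability (CC90) from dose-response curves, top concentration 300 µM.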

[11] = test system: Streptococcus pneumoniae D39; experiment: Inhibition of wild-type Streptococcus pneumoniae D39 ATP synthase atpE assessed as intracellular pH at 8 ug/ml measured at 5 mins by pH-sensitive GFP-based fluorescence assay (reference value: 7.34 +/- 0.04); format: cell-based; outline: as §1
[12] = test system: Streptococcus pneumoniae D39; experiment: Inhibition of wild-type Streptococcus pneumoniae D39 ATP synthase atpE G145 mutant assessed as reduction in intracellular pH at >2 ug/ml measured at 5 mins by pH-sensitive GFP-based fluorescence assay; format: cell-based; outline: as §1
[13] = test system: Mycobacterium tuberculosis; experiment: Antibacterial activity against Mycobacterium tuberculosis H37Rv after […] by CLSI-based microdilution method; format: functional
Streptococcus pneumoniae [14] = experiment: Bacteriostatic activity against Streptococcus pneumoniae D39 up 100 times MIC after 18 hrs by time-kill assay; format: functional, organism-based
Outline: (§3)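 Time-kill in S. pneumoniae D39 at multiples of MIC. Killing is followed by OD620 up to 18 h, with CFU determined at each time point by plating. Vancomycin is the positive control. Four independent experiments.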

Streptococcus pneumoniae [15] = experiment: Bacteriostatic activity against Streptococcus pneumoniae D39 assessed as resistant frequency at 4 to 16 times MIC after 24 hrs by time-kill assay; format: functional, organism-based
Streptococcus pneumoniae [16] = experiment: Antibacterial activity against optochin-resistant Streptococcus pneumoniae R6 expressing atpE G142C mutant after 20 hrs by CLSI-based microdilution method; format: functional; settings: R6, 20 h
[17] = test system: Streptococcus pneumoniae D39; experiment: Inhibition of wild-type Streptococcus pneumoniae D39 ATP synthase atpE G142C mutant assessed as reduction in intracellular pH at >0.25 to 8 ug/ml measured at 5 mins by pH-sensitive GFP-based fluorescence assay; format: cell-based; outline: as §1
Pseudomonas aeruginosa = experiment: Antibacterial activity against Pseudomonas aeruginosa TH4090 after 20 hrs by CLSI-based microdilution method; format: functional; settings: TH4090, 20 h
[18] = Mitochondrial toxicity in human HepG2 cells assessed as reduction in cell viability after 24 hrs in presence of galactose by CellTiter-Glo assay; format: cell-based
Outline: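 HepG2 cells are grown in DMEM supplemented with 10 mM galactose or 10 mM glucose and treated for 24 h. Viability is read by CellTiter-Glo luminescence. The CC90 is the concentration inhibiting 90% of cell viability, taken from dose–response curves. Oligomycin and tamoxifen serve as controls.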

[19] = test system: Streptococcus pneumoniae D39; experiment: Inhibition of wild-type Streptococcus pneumoniae D39 ATP synthase atpE assessed as intracellular pH at 0.25 ug/ml measured at 5 mins by pH-sensitive GFP-based fluorescence assay (reference value: 7.34 +/- 0.04); format: cell-based; outline: as §1
Escherichia coli = experiment: Antibacterial activity against Escherichia coli TH4746 after 20 hrs by CLSI-based microdilution method; format: functional; settings: TH4746, 20 h
Streptococcus pneumoniae [20] = experiment: Potentiation of penicillin-induced antibacterial activity against Streptococcus pneumoniae D39 at 2 times MIC after 20 hrs by checkerboard assay; format: functional; outline: as §2
Klebsiella pneumoniae = experiment: Antibacterial activity against Klebsiella pneumoniae ATCC 13883 after 20 hrs by CLSI-based microdilution method; format: functional; settings: ATCC 13883, 20 h
[21] = test system: Streptococcus pneumoniae D39; experiment: Inhibition of wild-type Streptococcus pneumoniae D39 ATP synthase atpE assessed as intracellular pH at 0.0625 ug/ml measured at 5 mins by pH-sensitive GFP-based fluorescence assay (reference value: 7.34 +/- 0.04); format: cell-based; outline: as §1
Streptococcus mitis = experiment: Antibacterial activity against Streptococcus mitis ST138 after 20 hrs by CLSI-based microdilution method; format: functional; settings: ST138, 20 h
Streptococcus pneumoniae [22] = experiment: Antibacterial activity against amoxicillin/penicillin/erythromycin/ertapenem/moxifloxacin/cefotaxime-resistant Streptococcus pneumoniae TH2889 (6B) after 20 hrs by CLSI-based microdilution method; format: functional
Streptococcus pyogenes = experiment: Antibacterial activity against Streptococcus pyogenes ST157 after 20 hrs by CLSI-based microdilution method; format: functional; settings: ST157, 20 h
Streptococcus pneumoniae [23] = experiment: Antibacterial activity against amoxicillin/penicillin/chloramphenicol/erythromycin/meropenem/cefotaxime-resistant Streptococcus pneumoniae TH2582 (19A) after 20 hrs by CLSI-based microdilution method; format: functional
Streptococcus pneumoniae [24] = experiment: Bacteriostatic activity against Streptococcus pneumoniae D39 at 1 to 5 times MIC after 18 hrs by time-kill assay; format: functional, organism-based; outline: as §3
Streptococcus pneumoniae [25] = experiment: Antibacterial activity against penicillin/erythromycin/meropenem/tetracycline-resistant Streptococcus pneumoniae TH2863 (19F) after 20 hrs by CLSI-based microdilution method; format: functional
Streptococcus pneumoniae [26] = experiment: Antibacterial activity against Streptococcus pneumoniae D39 after 20 hrs by CLSI-based microdilution method; format: functional; settings: D39, 20 h
Streptococcus pneumoniae [27] = experiment: Potentiation of levofloxacin-induced antibacterial activity against Streptococcus pneumoniae D39 at 2 times MIC after 20 hrs by checkerboard assay; format: functional; outline: as §2
Enterobacter cloacae = experiment: Antibacterial activity against Enterobacter cloacae TH11715 after 20 hrs by CLSI-based microdilution method; format: functional; settings: TH11715, 20 h
Streptococcus pneumoniae [28] = experiment: Bacteriostatic activity against Streptococcus pneumoniae D39 at 1 to 5 times MIC using 10^7CFU inoculum after 18 hrs by time-kill assay; format: functional, organism-based; outline: as §3
Streptococcus pneumoniae [29] = experiment: Antibacterial activity against amoxicillin/penicillin/cefotaxime/erythromycin/tetracycline-resistant Streptococcus pneumoniae TH2784 (19F) after 20 hrs by CLSI-based microdilution method; format: functional
Streptococcus pneumoniae [30] = experiment: Potentiation of vancomycin-induced antibacterial activity against Streptococcus pneumoniae D39 at 2 times MIC after 20 hrs by checkerboard assay; format: functional; outline: as §2
Enterococcus faecium = experiment: Antibacterial activity against Enterococcus faecium TH6064 after 20 hrs by CLSI-based microdilution method; format: functional; settings: TH6064, 20 h
Streptococcus pneumoniae [31] = experiment: Bactericidal activity against Streptococcus pneumoniae D39 assessed as fold reduction in CFU at 5 times MIC after 3 hrs by time-kill assay relative to control; format: functional; outline: as §3

SMILES: CC=C1C[N@]2CC[C@H]1C[C@H]2[C@H](O)c1ccnc2ccc(OC3CCC3)cc12
- MBC (Streptococcus pneumoniae [1]): 1 to 2 µg/mL (≈ 2.74 to 5.49 µM)
- MIC (Streptococcus pneumoniae [2]): 0.5 µg/mL (≈ 1.37 µM)
- deltapH [3]: -0.52
- FIC (Streptococcus pneumoniae [4]): 0.63 - 1
- MIC (Staphylococcus aureus): 128 µg/mL (≈ 351 µM)
- CC50 at 48 h [5]: 56 µM
- MIC (Acinetobacter baumannii): 128 µg/mL (≈ 351 µM)
- deltapH [6]: < 0.03
- pH [7]: 6.68
- MIC (Streptococcus pneumoniae [8]): 4 µg/mL (≈ 11 µM)
- pH [9]: 7.11
- CC90 at 24 h [10]: 150 µM
- pH [11]: 6.66
- inhibition [12]: Active
- MIC [13]: > 256 µg/mL
- Activity (Streptococcus pneumoniae [14]): Active
- Activity (Streptococcus pneumoniae [15]): Active
- MIC (Streptococcus pneumoniae [16]): 8 to 16 µg/mL (≈ 21.9 to 43.9 µM)
- inhibition [17]: Active
- MIC (Pseudomonas aeruginosa): > 128 µg/mL
- CC90 at 24 h [18]: 150 µM
- pH [19]: 6.82
- MIC (Escherichia coli): > 128 µg/mL
- FIC (Streptococcus pneumoniae [20]): 0.63 - 1
- MIC (Klebsiella pneumoniae): 128 µg/mL (≈ 351 µM)
- pH [21]: 7.02
- MIC (Streptococcus mitis): 16 µg/mL (≈ 43.9 µM)
- MIC (Streptococcus pneumoniae [22]): 0.5 µg/mL (≈ 1.37 µM)
- MIC (Streptococcus pyogenes): 32 µg/mL (≈ 87.8 µM)
- MIC (Streptococcus pneumoniae [23]): 0.25 to 0.5 µg/mL (≈ 0.686 to 1.37 µM)
- Activity (Streptococcus pneumoniae [24]): Active
- MIC (Streptococcus pneumoniae [25]): 0.5 to 1 µg/mL (≈ 1.37 to 2.74 µM)
- MIC (Streptococcus pneumoniae [26]): 0.7 µM (≈ 0.255 µg/mL)
- FIC (Streptococcus pneumoniae [27]): 0.63 - 1
- MIC (Enterobacter cloacae): > 128 µg/mL
- Activity (Streptococcus pneumoniae [28]): Active
- MIC (Streptococcus pneumoniae [29]): 0.5 µg/mL (≈ 1.37 µM)
- FIC (Streptococcus pneumoniae [30]): 0.63 - 1
- MIC (Enterococcus faecium): 64 to 128 µg/mL (≈ 176 to 351 µM)

SMILES: CN[C@H](CC(C)C)C(=O)N[C@H]1C(=O)N[C@@H](CC(N)=O)C(=O)N[C@H]2C(=O)N[C@H]3C(=O)N[C@H](C(=O)N[C@H](C(=O)O)c4cc(O)cc(O)c4-c4cc3ccc4O)[C@H](O)c3ccc(c(Cl)c3)Oc3cc2cc(c3O[C@@H]2O[C@H](CO)[C@@H](O)[C@H](O)[C@H]2O[C@H]2C[C@](C)(N)[C@H](O)[C@H](C)O2)Oc2ccc(cc2Cl)[C@H]1O [VANCOMYCIN]
- fold change (FC) (Streptococcus pneumoniae [31]): 1000
